The values that follow come from PubChem BioAssay.

Calls of active or inactive are those of the source.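 How the source made its calls, unless noted: active means viability at or below 10% of carrier control in both of two separate runs; inconclusive means viability at or below 10% in only one of the two runs; inactive means the rest.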

A short description of test [1]: reducers of endogenous Her2 protein level, primary screen, SKBR3 breast tumor cells, AlphaScreen, ATP viability (AID 461;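 active means Her2 level under about 52% in both replicate screens, with viability over 70% of control, limit read from the data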;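 on Her2 level: lower value means less Her2 protein in the cells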;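 on viability: percent of carrier control wells set as 100% viability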). The settings on record: 18-24 h, measured here: SKBR3 viability, ATP luminescence, at 10 µM.
Test [2] concerns the target Receptor tyrosine-protein kinase erbB-2 (Homo sapiens) (UniProt P04626). The test is described as above. To be noted: 18-24 h, at 10 µM, stronger effect = lower value.
The nature of test [3]: SK-BR-3 cell growth inhibitors, pilot screen, 24 h, human (AID 572).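 Further: compound exposure lasted between 18 and 24 h rather than exactly 24 h; 100% = carrier-treated control wells.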 To be noted: SK-BR-3 viability, CellTiter-Glo luminescence, at 10 µM, stronger effect = lower value. For orientation: Cellular ATP, detected with luciferase, serves as a proxy for viable cell number.
Test [4] can be described thus: HUVEC growth inhibition – cell-based, human, primary screen (AID 575;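 active means viability at or below 30% in both replicate assays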;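 further: 100% = median of untreated cell wells with 0.1% DMSO on each plate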). To be noted: HUVEC proliferation, CellTiter-Glo luminescence, 72 h; at 10 µM; stronger effect = lower value. A digest of the protocol: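 Material: primary human umbilical vein endothelial cells / Schedule: 72 h exposure, 37 °C, 5% CO2, 30 min RT equilibration / Signal: ATP-based CellTiter-Glo luminescent read / Read-out basis: percent of median DMSO-control luminescence / Control set: 32 DMSO-only cell-control wells (high), 32 MePR drug-control wells (low) per plate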

Test [5] in a line: growth inhibitors of H69AR lung tumor, primary screen, human, duplicate replicates (AID 580;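 active means viability at or under a set limit in both replicates, limit being median viability minus 3 SD, cut at about 48% in these data, passing the limit was not always enough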;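 further: 100% = mean luminescence of untreated wells and 0% = no signal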). The settings on record: H69AR lung tumor cells viability, ATP luminescence, 72 h; at 10 µM; stronger effect = lower value.
The nature of test [6]: reversal of MRP1-mediated doxorubicin resistance, pilot screen, H69AR cells, doxorubicin co-treatment (AID 601;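 active means viability loss from added drug above about 55%, and viability with drug at most 40%, in both replicates, limit read from the data, passing the limit was not always enough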). The settings on record: CellTiter-Glo, 72 h, at 10 µM; for differential viability (reversal): stronger effect = higher value.
Test [7] in a line: 384-well plate pilot, post-Golgi transport modulator project, inhibition of yeast transport mutant growth (AID 636; in the data active means inhibition above about 31%). To be noted: absorbance 615 nm, about 18 h, stronger effect = higher value.
The nature of test [8]: growth suppression of yeast trafficking mutant, preliminary HTS, modulators of trafficking downstream of Golgi apparatus project, 1536-format plate, OD 615 nm (AID 637; in the data active means inhibition above about 30%). To be noted: yeast transport mutant growth, absorbance 615 nm, 18 h; stronger effect = higher value.
Where [9] appears, read: H69AR cells + 2 uM doxorubicin, measured here: viability with 2 uM doxorubicin, stronger effect = lower value.
The mark [10] stands for this setting: H69AR cells, compound alone cytotoxicity.

Sequence of Receptor tyrosine-protein kinase erbB-2 (Homo sapiens) (P04626 whole entry, looked up): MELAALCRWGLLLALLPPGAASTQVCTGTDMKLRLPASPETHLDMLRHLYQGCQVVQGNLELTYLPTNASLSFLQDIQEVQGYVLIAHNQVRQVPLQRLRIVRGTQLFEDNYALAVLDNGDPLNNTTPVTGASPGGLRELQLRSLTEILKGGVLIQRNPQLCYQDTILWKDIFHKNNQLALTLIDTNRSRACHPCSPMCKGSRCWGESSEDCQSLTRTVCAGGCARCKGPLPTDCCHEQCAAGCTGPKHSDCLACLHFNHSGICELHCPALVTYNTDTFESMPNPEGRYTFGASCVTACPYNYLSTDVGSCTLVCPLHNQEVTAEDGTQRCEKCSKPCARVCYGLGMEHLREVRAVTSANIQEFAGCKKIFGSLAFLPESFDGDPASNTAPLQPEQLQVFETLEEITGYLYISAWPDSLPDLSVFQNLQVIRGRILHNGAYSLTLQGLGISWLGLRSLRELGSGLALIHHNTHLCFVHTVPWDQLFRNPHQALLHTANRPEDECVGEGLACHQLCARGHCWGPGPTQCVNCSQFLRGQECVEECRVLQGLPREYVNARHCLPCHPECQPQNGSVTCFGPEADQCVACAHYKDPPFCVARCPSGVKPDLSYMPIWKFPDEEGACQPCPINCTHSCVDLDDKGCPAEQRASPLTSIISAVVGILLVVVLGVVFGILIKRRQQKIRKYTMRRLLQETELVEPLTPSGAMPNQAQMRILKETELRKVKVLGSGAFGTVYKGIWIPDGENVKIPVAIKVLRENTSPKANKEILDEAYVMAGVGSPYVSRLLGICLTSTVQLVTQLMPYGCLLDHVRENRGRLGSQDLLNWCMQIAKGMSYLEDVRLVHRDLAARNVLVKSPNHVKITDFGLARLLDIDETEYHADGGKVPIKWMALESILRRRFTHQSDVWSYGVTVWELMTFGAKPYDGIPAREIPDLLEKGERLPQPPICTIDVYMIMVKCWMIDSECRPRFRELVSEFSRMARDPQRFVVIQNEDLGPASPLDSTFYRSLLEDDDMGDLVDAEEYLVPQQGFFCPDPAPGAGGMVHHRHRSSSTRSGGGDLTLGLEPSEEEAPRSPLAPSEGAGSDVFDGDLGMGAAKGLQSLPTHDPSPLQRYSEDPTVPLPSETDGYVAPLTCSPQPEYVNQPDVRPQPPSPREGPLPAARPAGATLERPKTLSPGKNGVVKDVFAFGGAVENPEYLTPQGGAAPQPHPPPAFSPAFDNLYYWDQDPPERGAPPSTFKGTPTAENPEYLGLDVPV

On to `Cc1nc2ccc(NC(=O)N3CCSCC3)cc2s1`, for which the viability (commonly a read-out of living cells in per cent, often relative to untreated cells) in test [1] was 89.5%; in test [3], 89.5% (inactive); in test [4], 108% (inactive); in test [5], 94.3% (inactive); in test [6] (setting [9]) it was 100%; in test [6] (setting [10]), 94.3%. In addition, in test [2], the Her2 level was 107% (inactive). For the same molecule, the differential viability (reversal) in test [6] (H69AR cells + 2 uM doxorubicin) is -5.83% (inactive). Besides, the inhibition – broadly, the relative decrease from the control value, in per cent – in test [7] was 1.84% (inactive); in test [8], 8.89% (inactive).
On to `Oc1ccccc1C1=Nc2nc3ccccc3n2C(c2ccccc2)C1` (stereo not given), for which the viability in test [1] is 75.5%; in test [3] it was 75.5% (inactive); in test [4], 103% (inactive); in test [5] it was 65% (inactive); in test [6] (setting [9]) it was 77.7%; in test [6] (setting [10]) it was 65%. The Her2 level in test [2] is 86.5% (inactive). Moreover, in test [6] (H69AR cells + 2 uM doxorubicin), the differential viability (reversal) is -12.7% (inactive). Besides, the inhibition is -7.24% (inactive) in test [7] and -1.15% (inactive) in test [8].
On to `c1ccc(CNc2ncnc3ccccc23)cc1`, for which the viability in test [1] was 86%; in test [3], 86% (inactive); in test [4] it was 58.2% (inactive); in test [5] it was 83.8% (inactive); in test [6] (setting [9]), 97.3%; in test [6] (setting [10]) it was 83.8%. Besides, the Her2 level in test [2] is 87% (inactive). In test [6] (H69AR cells + 2 uM doxorubicin), the differential viability (reversal) was -13.6% (inactive). In addition, the inhibition in test [7] is -5% (inactive); in test [8], 3.93% (inactive).
As for `Cc1csc2nc(CSc3ccc(Cl)cc3)cn12`, the viability in test [1] is 97.5%; in test [3], 97.5% (inactive); in test [4], 80.9% (inactive); in test [5], 88.2% (inactive); in test [6] (setting [9]), 72.3%; in test [6] (setting [10]), 88.2%. Further, the Her2 level in test [2] was 78% (inactive). In addition, the differential viability (reversal) in test [6] (H69AR cells + 2 uM doxorubicin) was 15.9% (inactive). Moreover, the inhibition in test [7] is -5.87% (inactive); in test [8] it was 3.77% (inactive).
Regarding `O=C(NCCC1=CCCCC1)C1CC(=O)N(C2CCCCCC2)C1` (stereo not given), the viability is 98% in test [1]; 98% (inactive) in test [3]; 104% (inactive) in test [4]; 99.5% (inactive) in test [5]; 88.5% in test [6] (setting [9]); 99.5% in test [6] (setting [10]). Also, the Her2 level in test [2] was 110% (inactive). Also, in test [6] (H69AR cells + 2 uM doxorubicin), the differential viability (reversal) is 11% (inactive). In addition, the inhibition was -1.15% (inactive) in test [7] and -0.67% (inactive) in test [8].
As to `COc1ccc(-c2cc(C(=O)Nc3ccc(C)cc3)no2)cc1`, the viability in test [1] was 121%; in test [3], 121% (inactive); in test [4], 109% (inactive); in test [5], 99.1% (inactive); in test [6] (setting [9]), 89.7%; in test [6] (setting [10]), 99.1%. For the same molecule, the Her2 level in test [2] was 114% (inactive). In addition, the differential viability (reversal) in test [6] (H69AR cells + 2 uM doxorubicin) is 9.35% (inactive). In addition, the inhibition in test [7] was -3.11% (inactive); in test [8] it was 41% (active).
In the case of `COc1ccc(C(=O)N2CCCc3ccccc32)cc1`, the viability in test [1] is 87.5%; in test [3], 87.5% (inactive); in test [4], 116% (inactive); in test [5], 104% (inactive); in test [6] (setting [9]), 93%; in test [6] (setting [10]) it was 104%. In addition, the Her2 level in test [2] is 94% (inactive). Also, the differential viability (reversal) in test [6] (H69AR cells + 2 uM doxorubicin) is 11.1% (inactive). For the same molecule, the inhibition in test [7] is -4% (inactive); in test [8] it was 5.81% (inactive).
For the molecule `CC1CCN(C(=O)CN2C(=O)C(C)(C)Oc3ccc(C(=O)NC4CCCC4)cc32)CC1`, the viability in test [1] was 82%; in test [3], 82% (inactive); in test [4], 83.1% (inactive); in test [5] it was 93.4% (inactive); in test [6] (setting [9]), 88.9%; in test [6] (setting [10]), 93.4%. Also, the Her2 level in test [2] was 104% (inactive). Further, in test [6] (H69AR cells + 2 uM doxorubicin), the differential viability (reversal) was 4.5% (inactive). For the same molecule, the inhibition in test [7] is -5% (inactive); in test [8] it was -7.05% (inactive).
In the case of `COc1ccc2c(-c3cccnc3)cc(=O)[nH]c2c1`, the viability in test [1] was 116%; in test [3] it was 116% (inactive); in test [4], 87.2% (inactive); in test [5], 96% (inactive); in test [6] (setting [9]) it was 87.2%; in test [6] (setting [10]) it was 96%. Moreover, the Her2 level in test [2] is 93.5% (inactive). Also, in test [6] (H69AR cells + 2 uM doxorubicin), the differential viability (reversal) was 8.77% (inactive). The inhibition in test [7] was -6.4% (inactive); in test [8], 4.43% (inactive).
With `CC(C)C(=O)Nc1cccc(NC(=O)c2cccnc2)c1`, the viability is 102% in test [1]; 102% (inactive) in test [3]; 107% (inactive) in test [4]; 97.9% (inactive) in test [5]; 99.6% in test [6] (setting [9]); 97.9% in test [6] (setting [10]). Besides, in test [2], the Her2 level is 98.5% (inactive). Moreover, in test [6] (H69AR cells + 2 uM doxorubicin), the differential viability (reversal) is -1.67% (inactive). Also, the results for the inhibition in test [7] and in test [8] were -2.63% (inactive) and 4.1% (inactive), respectively.
With `COC(=O)Nc1nnc(CCc2ccccc2)s1`, the viability in test [1] is 115%; in test [3] it was 115% (inactive); in test [4] it was 97.2% (inactive); in test [5] it was 95.2% (inactive); in test [6] (setting [9]), 80.3%; in test [6] (setting [10]), 95.2%. In test [2], the Her2 level is 97.5% (inactive). Besides, the differential viability (reversal) in test [6] (H69AR cells + 2 uM doxorubicin) is 14.9% (inactive). Moreover, the inhibition in test [7] was -7.07% (inactive); in test [8] it was 9.52% (inactive).
In the case of `CCC(C)(C)NC(=O)C(OC(=O)c1ccco1)c1ccccc1OC` (stereo not given), the viability in test [1] is 99%; in test [3], 99% (inactive); in test [4], 91.4% (inactive); in test [5], 106% (inactive); in test [6] (setting [9]), 87.2%; in test [6] (setting [10]), 106%. Moreover, in test [2], the Her2 level was 93% (inactive). For the same molecule, the differential viability (reversal) in test [6] (H69AR cells + 2 uM doxorubicin) is 18.8% (inactive). In addition, the inhibition is -3.65% (inactive) in test [7] and -5% (inactive) in test [8].
`Cc1cc(C)c(OCC(=O)Nc2ccc3c(c2)OCO3)cc1C`: the viability in test [1] is 106%; in test [3], 106% (inactive); in test [4], 92% (inactive); in test [5] it was 84.5% (inactive); in test [6] (setting [9]), 88%; in test [6] (setting [10]), 84.5%. Also, the Her2 level in test [2] is 116% (inactive). For the same molecule, in test [6] (H69AR cells + 2 uM doxorubicin), the differential viability (reversal) was -3.51% (inactive). Further, the inhibition is -4% (inactive) in test [7] and -11.4% (inactive) in test [8].
For the molecule `Cc1c(NC(=O)C(C)OC(=O)COc2cccc3c2OC(C)(C)C3)c(=O)n(-c2ccccc2)n1C` (stereo not given), the viability was 112% in test [1]; 112% (inactive) in test [3]; 124% (inactive) in test [4]; 92% (inactive) in test [5]; 93.3% in test [6] (setting [9]); 92% in test [6] (setting [10]). In addition, in test [2], the Her2 level was 106% (inactive). For the same molecule, the differential viability (reversal) in test [6] (H69AR cells + 2 uM doxorubicin) is -1.3% (inactive). Besides, the inhibition in test [7] was -4.47% (inactive); in test [8], 17.2% (inactive).
In the case of `CCOC(=O)N1CCN(c2c(NCCCOC(C)C)c(=O)c2=O)CC1`, the viability was 97.5% in test [1]; 97.5% (inactive) in test [3]; 86.8% (inactive) in test [4]; 97.5% (inactive) in test [5]; 89.8% in test [6] (setting [9]); 97.5% in test [6] (setting [10]). The Her2 level in test [2] is 90% (inactive). In test [6] (H69AR cells + 2 uM doxorubicin), the differential viability (reversal) was 7.67% (inactive). The results for the inhibition in test [7] and in test [8] were -3.47% (inactive) and -0.98% (inactive), respectively.
For `CC1/C(=N/O)C(CN(C)C)C2CC1C2(C)C` (stereo not given), the viability is 107% in test [1]; 107% (inactive) in test [3]; 99.3% (inactive) in test [4]; 108% (inactive) in test [5]; 76.3% in test [6] (setting [9]); 108% in test [6] (setting [10]). Moreover, the Her2 level in test [2] was 84.5% (inactive). Further, the differential viability (reversal) in test [6] (H69AR cells + 2 uM doxorubicin) was 31.7% (inactive). The results for the inhibition in test [7] and in test [8] were -3.38% (inactive) and -3.49% (inactive), respectively.
